Bioassay records from PubChem.
This is a sample that favours compounds with a hit; in the whole collection about 1.8% have one here.
SUMO1 PPI mod: SUMO1-SIM interaction modulation. P63165. SUMO1 binding to a labelled peptide, TR-FRET, 1 h. inhibition, % at 20 µM. 360,000 compounds, 0.33% hits; in the data active means inhibition above about 37%
LMPTP block: LMPTP (human) inhibition; P24666; recombinant LMPTP-A, OMFP fluorogenic substrate, fluorescence intensity; inhibition, % at 20 µM; 360,000 compounds, 0.22% hits;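 active means compounds that cut the enzyme signal by at least half of the control window in the single-dose screen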;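 further: plate controls were DMSO wells with enzyme plus substrate for no effect and substrate without enzyme for full effect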
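Assay system: LMPTP-A, protein tyrosine phosphatase of low molecular weight / Medium: pH 6.0 Bis-Tris buffer with DTT and Triton X-100 / Schedule: 50 min enzyme reaction at room temperature, protected from light / Measured by: endpoint fluorescence intensity from OMFP dephosphorylation / Read-out basis: % inhibition relative to no-enzyme and uninhibited control wells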
Scp1 inh: Scp-1 (human) phosphatase inhibition; Q9GZU7; Recombinant Scp1, phosphopeptide, malachite green phosphate absorbance; inhibition, % at 20 µM; 340,000 compounds, 0.88% hits;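 active means inhibition above about 50% at 20 µM, limit read from the data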;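 further: plate controls were DMSO wells with enzyme for no effect and wells lacking enzyme for full effect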
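Test system: SCP-1 phosphatase catalytic domain, residues 76-261; measured by: colorimetric phosphate reagent with accelerator and stabiliser, absorbance at 630 nm; timing: enzyme reaction 45 min at room temperature, colour 5 min, stabilisation 30 min; also added: Phosphorylated 17-residue peptide substrate; compound dosing: one concentration, 20 µM, with 1.0% DMSO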
DNMT1 inh: blocks human DNA methyltransferase DNMT1 | P26358 | DNMT1 molecular beacon, Hinp1I cleavage, fluorescence | inhibition (reported as % activation of signal), % at 10 µM | 360,000 compounds, 0.83% hits | AID 588458; in the data active means inhibition above about 50%
STEP block: STEP (human) phosphatase inhibition | recombinant STEP, OMFP fluorogenic substrate, fluorescence | inhibition, % at 20 µM | 360,000 compounds, 0.25% hits | AID 588621;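 active means inhibition at 20 µM, scaled per plate between control wells, above about 37%, limit read from the data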;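 further: 0% = DMSO with enzyme and substrate and 100% = substrate only without enzyme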
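System: isolated STEP enzyme; schedule: 20 min enzyme reaction at room temperature, protected from light; medium: Bis-Tris buffer pH 6.0, 2.5 mM DTT, 0.005% Tween 20; signal: fluorescence, 480/540 nm; dosing: single compound dose of 20 µM, 1% DMSO final; also added: OMFP substrate, 25 µM final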
HKDC1 inhibitor: HKDC1 (human) hexokinase inhibition; Q2TB90; recombinant HKDC1, G6PDH/diaphorase resazurin coupled fluorescence; inhibition, % at 20 µM; 340,000 compounds, 0.16% hits;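 active means inhibition above about 35% when tested at 20 µM, limit read from the data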;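 further: plate controls were DMSO wells with enzyme for no effect and DMSO wells lacking enzyme for full effect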
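Test system: HK5 enzyme. Quantity: 5 µg/mL HK5 final. Reagent: glucose and ATP substrates. Schedule: 90 min reaction incubation at room temperature, dark. Technique: resazurin-to-resorufin fluorescence via G6PDH and diaphorase coupling, 525/613 nm. Control set: DMSO wells with and without enzyme mix.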
HKDC1 act conf: confirmation of human HKDC1 activators; shares compounds with HKDC1 inhibitor; recombinant HKDC1, G6PDH/diaphorase resazurin fluorescence; hits give low values; inhibition, % at 20 µM; 740 compounds, 14% hits; AID 504708;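 active means inhibition at or below a set negative limit, negative inhibition meaning the enzyme was activated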
Starred values were filed as active, the others as inactive; . = not tested or not shown; ! = not confirmed by another sample.

SMILES	SUMO1 PPI mod	LMPTP block	Scp1 inh	DNMT1 inh	STEP block	HKDC1 inhibitor	HKDC1 act conf
O=C(N/N=C/c1cn(-c2ccccc2)nc1-c1cc2ccccc2o1)c1ccncc1	0	2	-8	-5	-1	-10	.
CC(C)c1nc2sc3c(=O)[nH]cnc3c2c2c1CCC2	29	-1	0	-4	-2	26	.
CN(C)S(=O)(=O)c1cccc(N=C2NN=C(c3ccccc3)CS2)c1	.	.	-17	.	.	-281	.
COc1cc(NC(=O)C2CC(c3ccccc3O)=NO2)cc(OC)c1OC (centres undefined)	5	-1	.	0	-1	.	.
CCSc1nnc(NC(=O)CCN2C(=O)C3CCCCC3C2=O)s1 (centres undefined)	2	-1	-6	1	-3	-4	.
O=C(NC1=C(NC2CCS(=O)(=O)C2)C(=O)c2ccccc2C1=O)c1ccccc1 (centres undefined)	16	3	-3	48	2	53*	69
O=C(Nc1ccccc1)c1cc(C2CCCCN2C(=O)CCc2ccccc2)on1 (centres undefined)	2	0	.	0	0	.	.
CCc1ccc(S(=O)(=O)/N=C2\C=C(Nc3ccc(C(=O)O)cc3)C(=O)c3ccccc32)cc1	21	3	-12	41	1	54*	60
CC(=O)Nc1cc(-c2cccc(C(=O)NCCN(C)C)c2)cn2c(-c3ccc(C(C)=O)cc3)cnc12	-90	-3	.	-3	11	.	.
O=C1/C(=C2\C(=O)N(Cc3ccc(F)cc3)c3ccccc32)SC(=S)N1CCS(=O)(=O)O	-1	1	-1	4	4	26	.
CCCCCCCCCC(=O)NNC(=O)c1c(O)c2ccccc2n(CC)c1=O	5	-8	-11	5	2	-41	-21
COC(=O)c1sc(NC(=O)c2ccncc2)nc1C	-1	-3	-10	2	-2	-3	.
C=CC(=O)N1C/C(=C/c2ccc(Cl)cc2)C(=O)/C(=C\c2ccc(Cl)cc2)C1	7	4	-13	7	0	45*	10
O=c1cc(O)sc2ccccc12	6	-1	-7	-1	8	43*	-16
COc1ccc(C2=NNC(=Nc3cc(S(=O)(=O)N(C)C)ccc3C)SC2)c(OC)c1	-2	3	-5	-16	-2	-125	-120*
Cc1c(Cc2ccccc2)sc(NC(=O)Cc2ccccc2)c1C(N)=O	0	4	-6	-20	3	-52	-7
CC(C)(C)N=C1NN=C(c2ccc(S(=O)(=O)N3CCCCC3)cc2)CS1	-11	0	3	-6	-1	-67	-32
COc1cc2c(cc1OC)C(c1cc(Br)ccc1F)N(C(=O)CCl)CC2 (centres undefined)	1	0	-13	23	0	38*	19
CCOC(=O)C(N=Nc1nn[nH]n1)C(C)=O (centres undefined)	-21	-2	.	0	4	.	.
COc1ccc(-c2csc(Nc3ccc(S(N)(=O)=O)cc3)n2)cc1	2	2	0	-33	0	-42	-25
Cc1ccc(N=C2C(=S)N(c3ccc(C)cc3)C(=N)N2/N=C/c2ccc(Cl)cc2)cc1	-11	0	0	-6	18	-119	-45*
Cc1ccc(N=Cc2cc(Cc3ccccc3Cl)cc([N+](=O)[O-])c2O)c(O)c1	-13	5	-7	-20	-3	30	30
Nc1ccc(S(=O)(=O)c2cc(O)c3ccccc3c2O)cc1	11	2	44	-29	0	55*	69
CCOc1ccccc1CN1[C@@H](c2ccc(OC)cc2)CC(C(=O)OC)(C(=O)OC)[C@H]1c1ccccc1	4	2	.	.	.	.	.
Cc1cc(C(=O)N=Nc2c(O)n(C(C)C)c3ccccc23)n[nH]1	-19	0	-17	-1	4	40*	34
SMILES	SUMO1 PPI mod	LMPTP block	Scp1 inh	DNMT1 inh	STEP block	HKDC1 inhibitor	HKDC1 act conf
COc1ccc(CNC(=O)Cc2cn(C)c3ccccc23)c(OC)c1	4	0	-12	-1	15	-6	.
O=C1CCC(C(=O)N2CCN(c3ccccc3)CC2)CN1CC1CCCCC1 (centres undefined)	2	0	-10	1	0	-8	.
COC(=O)c1ccccc1NC1=C/C(=N\S(=O)(=O)c2cccs2)c2ccccc2C1=O	-2	7	-16	45	4	39*!	39
CCOC(=O)C1=C(c2ccccc2)c2ccccc2N(S(=O)(=O)C(F)(F)F)C1C(=O)OCC (centres undefined)	-10	1	-7	2	1	11	.
O=C(O)c1cc(N2N=C(C(F)(F)F)/C(=C/C=C/c3ccco3)C2=O)ccc1Cl	105*	78*	69*	84*	94*	46*	57
C[C@H](CO)N1C[C@H](C)[C@@H](CN(C)S(=O)(=O)c2ccc3c(c2)OCCCO3)OCc2cn(nn2)CCCC1=O	6	-2	.	1	0	.	.
COc1ccc(CN2CCn3nc(C(=O)NC(C)C)cc3C2=O)cc1	3	-1	-6	1	-3	-75	-28
COc1ccc(C2=CC3=C(Br)C(=O)C(C)(O)C(=O)C3=CO2)cc1 (centres undefined)	52*	-2	0	7	-1	34	-5
O=C(N/N=C/c1ccccc1O)NC12CC3CC(CC(C3)C1)C2	-5	2	-7	-7	-3	-2	.
O=C1C(Nc2ccccc2)=C/C(=N/S(=O)(=O)c2cccs2)c2ccccc21	32	8	-4	68*	2	68*	65
COC(=O)c1cc(NC(=O)COC(=O)CN2C(=O)C3CC=CCC3C2=O)cc(C(=O)OC)c1 (centres undefined)	7	-1	-1	1	0	-4	.
CCCCn1c(SCC(=O)NCc2ccco2)nc2c(sc3ccccc32)c1=O	-2	1	0	36	2	4	.
CC(NS(=O)(=O)c1ccc2[nH]c(=O)[nH]c2c1)c1ccc(F)cc1 (centres undefined)	-1	-2	.	-3	-2	.	.
O=C(NNC(=S)Nc1ccc(Cl)c(Cl)c1)c1ccccn1	11	0	-11	-4	2	-57	-74*
Nc1nc(SCC(=O)c2c(N)n(C3CC3)c(=O)[nH]c2=O)n[nH]1	1	-2	-1	2	-1	-5	.
Cc1ccc(S(=O)(=O)/N=C2/C=C(Sc3ncn[nH]3)C(=O)c3ccccc32)cc1	93*	8	25	77*	2	69*	63
COc1cccc(C(=O)NCC(c2ccco2)N2CCc3ccccc3C2)c1 (centres undefined)	-2	1	-2	1	4	35	0
